Data published in ChEMBL document CHEMBL1122744, “2-Chloroethyl (methylsulfonyl)methanesulfonate and related (methylsulfonyl)methanesulfonates. Antineoplastic activity in vivo” (J Med Chem, 1984).

Assays:
Mus musculus [1] = assay: Mortality by day 5 expressed as number of mice died to the total treated at dose 22 mg/kg in exp7; 0/6; format: ADME, organism-based; design: dose 22 mg/kg; details: in vivo
[2] = Ratio of number of 30-day survivors to the total treated mice at dose 50 mg/kg in exp4; 6/6; format: functional
[3] = Ratio of number of 60-day survivors to the total treated mice at dose 50 mg/kg in exp6; […]; format: functional
Mus musculus [4] = assay: Median survival time of the treated control groups, in which there are no 30-day survivors at dose 100 mg/kg in exp2; format: functional
Mus musculus [5] = assay: Mortality by day 5 expressed as number of mice died to the total treated at dose 50 mg/kg in exp2; 0/5; format: ADME, organism-based; design: dose 50 mg/kg; details: in vivo
Mus musculus [6] = assay: Change in weight by day 5, obtained by subtracting treated groups of animals minus control groups of animals at dose 33 mg/kg in exp3.; format: functional
Summary of the method: (§1)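 Mice were inoculated ip with 10^6 P388 leukemia cells on day 0 and weighed 19–22 g that day. Compound was given ip once daily on days 1–5, within about 5 min of preparing the solution or suspension, to groups of six (occasionally five). Thirty inoculated untreated mice served as controls. The value is the average weight change of treated mice minus that of controls on day 5.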

Mus musculus [7] = assay: Median survival time of the untreated control groups, in which there are no 30-day survivors at dose 150 mg/kg in exp2; format: functional
Mus musculus [8] = assay: Change in weight by day 5, obtained by subtracting treated groups of animals minus control groups of animals at dose 15 mg/kg in exp3.; format: functional; summary of the method: as §1
[9] = Ratio of median survival times for non-survivors at dose 75 mg/kg in exp2; format: functional
Mus musculus [10] = assay: Mortality by day 5 expressed as number of mice died to the total treated at dose 100 mg/kg in exp2; 1/5; format: ADME, organism-based; design: dose 100 mg/kg; details: in vivo
Mus musculus [11] = assay: Median survival time of the treated control groups, in which there are no 30-day survivors at dose 33 mg/kg in exp3; format: functional
Mus musculus [12] = assay: Median survival time of the untreated control groups, in which there are no 30-day survivors at dose 33 mg/kg in exp6; format: functional
Mus musculus [13] = assay: Median survival time of the untreated control groups, in which there are no 30-day survivors at dose 50 mg/kg in exp8; format: functional
Mus musculus [14] = assay: Median survival time of the untreated control groups, in which there are no 30-day survivors at dose 75 mg/kg in exp2; format: functional
[15] = Ratio of median survival times for non-survivors at dose 22 mg/kg in exp6; format: functional
[16] = Ratio of median survival times for non-survivors at dose 50 mg/kg in exp2; format: functional
Summary of the method: (§2)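 Mice were inoculated ip with 10^6 P388 leukemia cells on day 0. Groups of six (occasionally five) were dosed ip qd on days 1–5 with fresh suspensions; 30 mice served as untreated controls. Deaths were recorded daily up to day 60. T/C% compares the median survival of treated non-survivors (<60 days) with the control median. Medians used grouped data when there were no 30-day survivors, otherwise ungrouped data. t = toxic.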

Mus musculus [17] = assay: Change in weight by day 5, obtained by subtracting treated groups of animals minus control groups of animals at dose 22 mg/kg in exp4.
Mus musculus [18] = assay: Median survival time of the treated control groups, in which there are no 30-day survivors at dose 33 mg/kg in exp5; format: functional
Mus musculus [19] = assay: Change in weight by day 5, obtained by subtracting treated groups of animals minus control groups of animals at dose 22 mg/kg in exp5; format: functional; summary of the method: as §1
Mus musculus [20] = assay: Median survival time of the treated control groups, in which there are no 30-day survivors at dose 50 mg/kg in exp1; format: functional
Mus musculus [21] = assay: Median survival time of the treated control groups, in which there are no 30-day survivors at dose 100 mg/kg in exp8; format: functional
[22] = Ratio of median survival times for non-survivors at dose 33 mg/kg in exp5; format: functional
Mus musculus [23] = assay: Median survival time of the untreated control groups, in which there are no 30-day survivors at dose 50 mg/kg in exp5; format: functional
Mus musculus [24] = assay: Median survival time of the untreated control groups, in which there are no 30-day survivors at dose 15 mg/kg in exp3; format: functional
Mus musculus [25] = assay: Median survival time of the treated control groups, in which there are no 30-day survivors at dose 33 mg/kg in exp6; format: functional
[26] = Ratio of number of 60-day survivors to the total treated mice at dose 33 mg/kg in exp4; 0/6; format: functional
Mus musculus [27] = assay: Mortality by day 5 expressed as number of mice died to the total treated at dose 200 mg/kg in exp1; 5/6; format: ADME, organism-based; design: dose 200 mg/kg; details: in vivo
Mus musculus [28] = assay: Mortality by day 5 expressed as number of mice died to the total treated at dose 33 mg/kg in exp7; 0/6; format: ADME, organism-based; design: dose 33 mg/kg; details: in vivo
[29] = Ratio of number of 30-day survivors to the total treated mice at dose 50 mg/kg in exp6; 3/6; format: functional
Mus musculus [30] = assay: Median survival time of the untreated control groups, in which there are no 30-day survivors at dose 200 mg/kg in exp8; format: functional
Mus musculus [31] = assay: Median survival time of the treated control groups, in which there are no 30-day survivors at dose 100 mg/kg in exp1; format: functional
Mus musculus [32] = assay: Change in weight by day 5, obtained by subtracting treated groups of animals minus control groups of animals at dose 50 mg/kg in exp7; format: functional; summary of the method: as §1
[33] = Ratio of number of 30-day survivors to the total treated mice at dose 50 mg/kg in exp2; 2/5; format: functional
Mus musculus [34] = assay: Median survival time of the treated control groups, in which there are no 30-day survivors at dose 75 mg/kg in exp2; format: functional
[35] = Ratio of median survival times for non-survivors at dose 200 mg/kg in exp1; t= toxic; format: ADME, organism-based; design: dose 200 mg/kg; details: in vivo; summary of the method: as §2
Mus musculus [36] = assay: Change in weight by day 5, obtained by subtracting treated groups of animals minus control groups of animals at dose 75 mg/kg in exp2.; format: functional; summary of the method: as §1
Mus musculus [37] = assay: Change in weight by day 5, obtained by subtracting treated groups of animals minus control groups of animals at dose 33 mg/kg in exp6; format: functional; summary of the method: as §1
Mus musculus [38] = assay: Change in weight by day 5, obtained by subtracting treated groups of animals minus control groups of animals at dose 50 mg/kg in exp6; format: functional; summary of the method: as §1
[39] = Ratio of median survival times for non-survivors at dose 15 mg/kg in exp3; format: functional; summary of the method: as §2
Mus musculus [40] = assay: Mortality by day 5 expressed as number of mice died to the total treated at dose 22 mg/kg in exp3; 0/5; format: ADME, organism-based; design: dose 22 mg/kg; details: in vivo
Mus musculus [41] = assay: Mortality by day 5 expressed as number of mice died to the total treated at dose 50 mg/kg in exp7; 0/6; format: ADME, organism-based; design: dose 50 mg/kg; details: in vivo

CS(=O)(=O)CS(=O)(=O)OCCCl
Mortality (Mus musculus [1]): 0
Ratio [2]: 6
Ratio [3]: 2
Median survival time (Mus musculus [4]): 22.5
Mortality (Mus musculus [5]): 0
Change in weight (Mus musculus [6]): -2.8
Median survival time (Mus musculus [7]): 11.2
Change in weight (Mus musculus [8]): -0.9
Ratio [9]: 156
Mortality (Mus musculus [10]): 1
Median survival time (Mus musculus [11]): 22
Median survival time (Mus musculus [12]): 13
Median survival time (Mus musculus [13]): 11
Median survival time (Mus musculus [14]): 11.2
Ratio [15]: 160
Ratio [16]: 241
Change in weight (Mus musculus [17]): -1.2
Median survival time (Mus musculus [18]): 25.7
Change in weight (Mus musculus [19]): -1.3
Median survival time (Mus musculus [20]): 31.5
Median survival time (Mus musculus [21]): 6
Ratio [22]: 214
Median survival time (Mus musculus [23]): 12
Median survival time (Mus musculus [24]): 11.1
Median survival time (Mus musculus [25]): 23.3
Ratio [26]: 0
Mortality (Mus musculus [27]): 5
Mortality (Mus musculus [28]): 0
Ratio [29]: 3
Median survival time (Mus musculus [30]): 11
Median survival time (Mus musculus [31]): 17
Change in weight (Mus musculus [32]): -3
Ratio [33]: 2
Median survival time (Mus musculus [34]): 17.5
Ratio [35]: Toxic
Change in weight (Mus musculus [36]): -4.2
Change in weight (Mus musculus [37]): -2.1
Change in weight (Mus musculus [38]): -3.1
Ratio [39]: 144
Mortality (Mus musculus [40]): 0
Mortality (Mus musculus [41]): 0
